According to ChEMBL document CHEMBL1138753, “Synthesis and biological activity of analogues of the antimicrotubule agent N,beta,beta-trimethyl-L-phenylalanyl-N(1)-[(1S,2E)-3-carboxy-1-isopropylbut-2-enyl]- N(1),3-dimethyl-L-valinamide (HTI-286)” (J Med Chem, 2004):

Assays:
[1] = target: Tubulin beta-1 chain (Homo sapiens, UniProt Q9H4B7); test: Percent inhibition of tubulin polymerization at 0.3 uM concentration; format: functional
[2] = test system: KB; test: Concentration required to inhibit tumor cell growth in KB-V1 cells; format: functional, cell-based; conditions: Homo sapiens
Procedure, shortened: (§1)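 Cytotoxicity was measured in paclitaxel-sensitive KB-3-1 cells and in KB-8-5 and KB-V1 cells, which express moderate and high P-glycoprotein respectively. Result is the average IC50 (nM) ± SEM; SEM is omitted where it is below 10% of the average.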

[3] = test system: KB; test: Concentration required to inhibit tumor cell growth in KB-8-5 cells; format: functional, cell-based, Homo sapiens; procedure, shortened: as §1
[4] = Concentration required to inhibit tumor cell growth in KB-3-1 cells; format: functional, cell-based, Homo sapiens; procedure, shortened: as §1

Tubulin beta-1 chain, sequence (Q9H4B7 whole entry): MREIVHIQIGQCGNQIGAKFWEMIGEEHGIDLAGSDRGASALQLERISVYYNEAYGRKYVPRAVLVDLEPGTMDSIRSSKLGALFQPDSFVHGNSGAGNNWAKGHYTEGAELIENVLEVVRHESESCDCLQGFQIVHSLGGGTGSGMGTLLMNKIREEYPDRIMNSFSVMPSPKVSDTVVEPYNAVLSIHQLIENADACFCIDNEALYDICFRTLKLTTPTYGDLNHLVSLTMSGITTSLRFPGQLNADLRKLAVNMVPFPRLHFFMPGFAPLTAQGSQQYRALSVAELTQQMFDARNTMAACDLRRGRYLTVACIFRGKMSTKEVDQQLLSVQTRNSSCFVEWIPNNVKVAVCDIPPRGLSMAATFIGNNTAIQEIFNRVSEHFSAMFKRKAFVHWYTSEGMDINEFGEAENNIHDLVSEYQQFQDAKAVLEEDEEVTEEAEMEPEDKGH

SMILES	inhibition [1]	IC50 [2]	IC50 ([3]; Homo sapiens, KB)	IC50 ([4]; Homo sapiens, KB 3-1)	IC50 ([3]; kb)	IC50 ([4]; kb 3-1)
CO[C@H](C(=O)N[C@H](C(=O)N(C)[C@H](/C=C(\C)C(=O)O)C(C)C)C(C)(C)C)C(C)(C)c1ccccc1	54%	> 3000 nM	1230 nM	1420 nM	–	–
CN[C@H](C(=O)N[C@H](C(=O)N(C)[C@H](/C=C(\C)C(=O)NCc1ccc(-c2ccccc2)cc1)C(C)C)C(C)(C)C)C(C)(C)c1ccccc1	11%	> 3000 nM	1680 nM	667 nM	–	–
CCCCCCCCOC(=O)/C(C)=C/[C@H](C(C)C)N(C)C(=O)[C@@H](NC(=O)[C@@H](NC)C(C)(C)c1ccccc1)C(C)(C)C	26%	> 3000 nM	1630 nM	150 nM	–	–
CNC(=O)CN[C@H](C(=O)N[C@H](C(=O)N(C)[C@H](/C=C(\C)C(=O)O)C(C)C)C(C)(C)C)C(C)(C)c1ccccc1	0%	> 3000 nM	> 3000 nM	> 3000 nM	–	–
CN[C@H](C(=O)N[C@@H](Cc1ccccc1)C(=O)N(C)[C@H](/C=C(\C)C(=O)O)C(C)C)C(C)(C)c1ccccc1	40%	> 3000 nM	2400 nM	1320 nM	–	–
C/C(=C\[C@H](C(C)C)N(C)C(=O)[C@@H](NC(=O)[C@@H](N)C(C)(C)c1ccccc1)C(C)(C)C)C(=O)O (stereo in doubt; 20) [listing 1 of 2 here]	95%	–	–	–	–	–
CCCCCC(C)(C)[C@H](NC)C(=O)N[C@H](C(=O)N(C)[C@H](/C=C(\C)C(=O)O)C(C)C)C(C)(C)C	72%	513 nM	19 nM	9 nM	–	–
C/C(=C\[C@H](C(C)C)N(C)C(=O)[C@@H](NC(=O)[C@@H](NCc1ccccc1)C(C)(C)c1ccccc1)C(C)(C)C)C(=O)O	55%	> 3000 nM	1880 nM	1790 nM	–	–
CN[C@H](C(=O)N[C@H](C(=O)N(C)[C@H](/C=C(\C)C(=O)O)C(C)C)C(C)(C)C)C1(c2ccccc2)CCCCC1	5%	> 3000 nM	363 nM	204 nM	–	–
CN[C@H](C(=O)N[C@H](C(=O)N(C)[C@H](/C=C(\C)C(=O)O)C(C)C)C(C)(C)C)C1(c2ccccc2)CC1	99%	1660 nM	57 nM	27 nM	–	–
C/C(=C\[C@H](C(C)C)N(C)C(=O)[C@@H](NC(=O)[C@@H](N)C(C)(C)c1ccccc1)C(C)(C)C)C(=O)O (stereo in doubt; 20) [listing 2 of 2 here]	–	> 3000 nM	–	–	550 nM	427 nM
CN[C@H](C(=O)N[C@H](C(=O)N(C)[C@H](/C=C(\C)C(=O)NCCc1ccccc1)C(C)C)C(C)(C)C)C(C)(C)c1ccccc1	72%	1770 nM	226 nM	163 nM	–	–
CN[C@@H](Cc1ccccc1)C(=O)N[C@H](C(=O)N(C)[C@H](/C=C(\C)C(=O)O)C(C)C)C(C)(C)C	66%	> 3000 nM	646 nM	603 nM	–	–
CN[C@H](C(=O)N[C@@H](C)C(=O)N(C)[C@H](/C=C(\C)C(=O)O)C(C)C)C(C)(C)c1ccccc1	8%	> 3000 nM	902 nM	381 nM	–	–
CNCC(=O)N[C@H](C(=O)N[C@H](C(=O)N(C)[C@H](/C=C(\C)C(=O)O)C(C)C)C(C)(C)C)C(C)(C)c1ccccc1	4%	> 3000 nM	2120 nM	1400 nM	–	–
CN[C@H](C(=O)N[C@H](C(=O)N(C)[C@H](/C=C(\C)C(=O)O)C(C)C)C(C)(C)C)C(C)(C)Cc1ccccc1	87%	219 nM	6 nM	3 nM	–	–
C/C(=C\[C@H](C(C)C)N(C)C(=O)[C@@H](NC(=O)[C@H](Cc1ccccc1)C(C)(C)c1ccccc1)C(C)(C)C)C(=O)O	46%	> 6000 nM	2240 nM	1690 nM	–	–
CN[C@H](C(=O)N[C@H](C(=O)N(C)[C@H](/C=C(\C)C(=O)N1CCN(Cc2ccccc2)CC1)C(C)C)C(C)(C)C)C(C)(C)c1ccccc1	29%	366 nM	22 nM	15 nM	–	–
CN[C@H](C(=O)N[C@H](C(=O)N(C)[C@H](/C=C(\C)C(=O)O)C(C)C)C(C)(C)C)C(C)(C)C	43%	> 3000 nM	180 nM	114 nM	–	–
CN[C@H](C(=O)N[C@H](C(=O)N(C)[C@H](/C=C(\C)C(=O)O)C(C)C)C(C)(C)C)C(C)(C)c1ccc(-c2ccccc2)cc1	86%	177 nM	6.8 nM	3.2 nM	–	–
CN[C@H](C(=O)N[C@H](C(=O)N(C)[C@@H](/C=C(\C)C(=O)O)C(C)C)C(C)(C)C)C(C)(C)c1ccccc1 (single isomer, unassigned)	0%	> 3000 nM	1650 nM	605 nM	–	–
C=CC[C@H](C(=O)N[C@H](C(=O)N(C)[C@H](/C=C(\C)C(=O)O)C(C)C)C(C)(C)C)C(C)(C)c1ccccc1	63%	> 6000 nM	1200 nM	1150 nM	–	–
